Experimental data: ChEMBL document CHEMBL2069239, “High DNA affinity of a series of peptide linked diaromatic guanidinium-like derivatives” (J Med Chem, 2012)
Activity calls are given as the source filed them. No cut-off for these calls is given here.

Tests used:
Nucleic Acid [1] = assay: Binding affinity to AATT DNA by SPR analysis; format: nucleic-acid assay
Outline: (§1)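 Biosensor analysis against three immobilized DNA hairpin duplexes in degassed MES buffer (10 mM MES, 1 mM EDTA, 92 mM NaCl, 0.0005% v/v P20, pH 6.25) at 25 °C. A ligand concentration series was injected at 20 μL/min for 5 min, then dissociated for 5 min, with NaCl/NaOH regeneration. K was fitted from steady-state RU versus free ligand using a two-site binding equation.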

Nucleic Acid [2] = assay: Binding affinity to (GC)4 DNA by SPR analysis; format: nucleic-acid assay; outline: as §1
Nucleic Acid [3] = assay: Binding affinity to Salmon sperm DNA in phosphate buffer assessed as change in melting temperature by thermal denaturation assay; format: nucleic-acid assay; conditions: Salmonidae
Outline: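 UV melting of salmon sperm DNA (150 μM base) with compound (15 μM), giving a compound:base ratio of 0.1, in 10 mM sodium phosphate buffer at pH 7. Absorbance at 260 nm was followed from 20 to 90 °C at 1 °C/min, collecting five points per °C, in a 1 cm quartz cell.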

Nucleic Acid [4] = assay: Binding affinity to (AT)4 DNA by SPR analysis; format: nucleic-acid assay; outline: as §1
Nucleic Acid [5] = assay: Binding affinity to poly(dA.dT)2 DNA assessed as large induced CD signal at 0.5 mM by circular dichroism study; format: nucleic-acid assay
Nucleic Acid [6] = assay: Binding affinity to DNA assessed as large induced CD signal at 0.5 mM by circular dichroism study; format: nucleic-acid assay
Nucleic Acid [7] = assay: Binding affinity to poly(dA.dT)2 DNA in phosphate buffer assessed as change in melting temperature by thermal denaturation assay
Nucleic Acid [8] = assay: Binding affinity to poly(dA.dT)2 DNA in phosphate buffer by ITC analysis; format: nucleic-acid assay
Outline: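 Calorimetric titration at 25 °C of 2.48 mM compound in 10 mM phosphate buffer into poly(dA·dT)2 in the cell (2 mM). There were 29 injections, spaced 300 s apart. Heat per injection was obtained by integrating the power peak area over time.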

Nucleic Acid [9] = assay: Binding affinity to poly(dA).poly(dT) DNA in MES buffer assessed as change in melting temperature by thermal denaturation assay; format: nucleic-acid assay

Row | SMILES | K (Nucleic Acid [1]) | K (Nucleic Acid [2]) | ΔTm (Nucleic Acid [3]) | K (Nucleic Acid [4]) | Activity (Nucleic Acid [5]) | Activity (Nucleic Acid [6]) | ΔTm (Nucleic Acid [7]) | K (Nucleic Acid [8]) | Activity (Nucleic Acid [9]) | Activity (Nucleic Acid [7])
1 | N=C(N)Nc1ccc(Nc2ccc(N=C3NCCN3)cc2)cc1 | 6.4 ×10⁵ /M | < 1 ×10⁵ /M |  |  |  |  |  |  |  | 
2 | N=C(N)Nc1ccc(NC(=O)c2ccc(NC(=N)N)cc2)cc1 | 71 ×10⁵ /M | < 1 ×10⁵ /M | 11 °C | 18 ×10⁵ /M | Active | Active | 20 °C |  |  | 
3 | O=C(Nc1ccc(NC2=NCCN2)cc1)c1ccc(NC2=NCCN2)cc1 | 93.7 ×10⁵ /M | < 1 ×10⁵ /M | 12.5 °C | 47.7 ×10⁵ /M | Active | Active | 29 °C | 4.9 ×10⁵ /M |  | 
4 | Nc1ccc(C(=O)Nc2ccc(NC3=NCCN3)cc2)cc1 |  |  | 2 °C |  |  |  |  |  | inactive | inactive
5 | N=C(N)Nc1ccc(NC(=O)c2ccc(NC3=NCCN3)cc2)cc1 |  |  | 10 °C |  | Active | Active | 26.1 °C | 1.54 ×10⁵ /M |  | 
6 | N=C(N)Nc1ccc(C(=O)c2ccc(N=C3NCCN3)cc2)cc1 | 2.7 ×10⁵ /M |  |  |  |  |  |  |  |  | 
7 | Nc1ccc2cc3ccc(N)cc3nc2c1 | 5.7 ×10⁵ /M | 6.5 ×10⁵ /M |  | 12.2 ×10⁵ /M |  |  |  |  |  | 
8 | N=C(N)Nc1ccc(NC(=O)c2ccc(N)cc2)cc1 |  |  | 1 °C |  |  |  |  |  | inactive | inactive
